According to PMC4160070 (Journal of clinical pharmacology, 2014):
Read-outs that look alike come from different tables or passages of the source. Values belong to the molecule of their own block, whether it stands above or below them.

How the values were obtained:
[1] = Properties of the reconstituted AP301 solution; format: physicochemical; settings: AP301 25 mg/mL, lyophilized powder reconstituted in water for injection
[2] = Aerosol characterization; format: physicochemical
Outline: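 Test compound supplied as lyophilized powder, reconstituted in water for injection to 25 mg/mL. The solution was aerosolized with an Aeroneb Solo vibrating-mesh nebulizer driven by an Aeroneb Pro-X controller. Particle distribution was measured by Next Generation Impactor at 15 L/min and by laser diffraction. Read-outs were fine particle fraction and average droplet size.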

[3] = system: dog; settings: in vivo
[4] = human, in vivo, inhaled or intranasal
[5] = in vivo
[6] = system: healthy male subjects; settings: in vivo
[7] = system: healthy male subjects; settings: in vivo; remark: listed apart in the source
[8] = system: healthy male subjects; settings: in vivo; remark: listed apart in the source
[9] = system: healthy male subjects; settings: in vivo; remark: listed apart in the source
[10] = system: healthy male subjects; settings: in vivo; remark: listed apart in the source
[11] = system: healthy male subjects; settings: in vivo; remark: listed apart in the source
[12] = system: ENaC in primary type II alveolar epithelial cells; settings: rat AEC type II cells, cited from earlier work
[13] = system: ENaC in primary type II alveolar epithelial cells; settings: dog AEC type II cells, cited from earlier work
[14] = system: ENaC in primary type II alveolar epithelial cells; settings: pig AEC type II cells, cited from earlier work
[15] = system: ENaC; settings: cell-based studies; no reference given; cited from earlier work
[16] = system: acute lung injury (ALI) in anaesthetized domestic pigs; settings: pigs with ALI, single nebulization of 1.0 mg/kg, observation 5 hours; cited from earlier work
[17] = system: animal models; settings: various animal models; cited from earlier work
[18] = mouse, in vivo; cited from earlier work
[19] = rat, in vivo; cited from earlier work
[20] = dog, in vivo; cited from earlier work
[21] = 25 mg/mL solution, Aeroneb Solo nebulizer, laser diffraction, Apeptico Research Report, data on file
[22] = whole cell patch clamp, in the presence of AP301

- osmolarity of the solution [1]: 23 mosmol/L
- pH of the solution [1]: 4.40
- viscosity of the solution [1]: 1.07 mPa s
- average droplet size [2, 21]: 3.3 μm
- mean fine particle fraction (FPF) [2, 21]: about 60%
- FPF as determined by NGI ([2]; Next Generation Impactor at 15 L/min): 60%
- maximum recommended starting dose (MRSD) [3]: 0.1 mg/kg BW
- Tmax [4]: ~5 min
- AUC(0-t) ([4]; 12 mg): 0.0333 ng·h/mL
- Cmax ([4]; 12 mg): 0.4 ± 0.6 ng/mL
- Tmax ([4]; 12 mg): 5 min
- AUC(0-t) ([4]; 30 mg): 0.0183 ng·h/mL
- Cmax ([4]; 30 mg): 0.3 ± 0.6 ng/mL
- AUC(0-t) ([4]; 60 mg): 0.93 ng·h/mL
- Cmax ([4]; 60 mg): 2.2 ± 1.4 ng/mL
- Tmax ([4]; 60 mg): 5 min
- AUC(0-t) ([4]; 90 mg): 0.758 ng·h/mL
- Cmax ([4]; 90 mg): 2.4 ± 2.1 ng/mL
- AUC(0-t) ([4]; 120 mg): 0.877 ng·h/mL
- Cmax ([4]; 120 mg): 2.2 ± 1.8 ng/mL
- Tmax ([4]; 120 mg): 2.5 min
- maximum exposure values (Cmax) at mean dose-cohort level [5]: exceeding 2.0 ng/mL
- mean Cmax values in the highest dose groups [5]: < 2.5 ng/mL
- median tmax values across dose groups [5]: 0 to 0.083 h
- subjects with post-dose FEV1 decline of ≥15% from baseline [7]: only a single subject
- content of eNO versus baseline and pooled placebo [8]: did not change
Compound: C[C@@H]1NC(=O)CNC(=O)[C@H](CCC(=O)O)NC(=O)[C@@H]2CCCN2C(=O)[C@H]([C@@H](C)O)NC(=O)[C@H](CCC(=O)O)NC(=O)[C@H](CCCNC(=N)N)NC(=O)[C@H](CCC(N)=O)NC(=O)CNC(=O)[C@@H](N)CSSC[C@@H](C(=O)O)NC(=O)[C@H](Cc2ccc(O)cc2)NC(=O)[C@H](Cc2c[nH]c3ccccc23)NC(=O)[C@@H]2CCCN2C(=O)[C@H](CCCCN)NC(=O)[C@H](C)NC(=O)[C@H](CCC(=O)O)NC1=O [AP301]
- number of AEs considered related to AP301 inhalation [6]: 7
- overall frequency of AEs in subjects randomized to AP301 [6]: 25%
- FEV1 declines of ≥20% from baseline [7]: no FEV1 declines of ≥20% from baseline were noted in any subject
- effects on airway caliber or vital capacity (FVC, FEV1) [7]: absence of relevant dose-dependent effects
- effects on vital signs (SBP, DBP, HR) [9]: no clinically meaningful dose-or time-dependent effects
- QTc value [10]: ≤ 450 milliseconds
- changes in ECG outcome variables [10]: no clinically meaningful or remarkable dose-or time-dependent changes
- changes in safety laboratory variables [11]: No clinically meaningful or remarkable dose-or time-dependent changes
- increase of amiloride-sensitive Na+ currents (via ENaC) versus baseline [12, 22]: about 9 fold
- increase of amiloride-sensitive Na+ currents (via ENaC) versus baseline [13, 22]: ~13 fold
- increase of amiloride-sensitive Na+ currents (via ENaC) versus baseline [14, 22]: ~16 fold
- concentration range in which ENaC activation was dose-dependent [15]: 5 to 100 nM
- oxygenation (PaO2/FiO2) [16]: significant improvement
- pulmonary shunt fraction (Qs/Qt) [16]: reduction
- effective pharmacological dose range [17]: 0.5–1.0 mg/kg BW
- absorption from the pulmonary compartment into the systemic circulation [18]: hardly absorbed
- absorption from the pulmonary compartment into the systemic circulation [19]: hardly absorbed
- absorption from the pulmonary compartment into the systemic circulation [20]: hardly absorbed

Compound: N=C(N)NC(=O)c1nc(Cl)c(N)nc1N [amiloride, reference compound]
- effect on the AP301-induced increase of Na+ current [12]: could be inhibited
- effect on the AP301-induced increase of Na+ current [13]: could be inhibited
- effect on the AP301-induced increase of Na+ current [14]: could be inhibited
